# Experimental data: publication PMC12770939 (Clinical Cancer Research, 2025)
# Legend:
# [1] = tested on: FGFR2-expressing cell lines; settings: excess Bliss score, n=14 cell lines, Supplementary Fig. S11
# pAKT = assay: Western blots of PI3K signaling feedback over time; assay type: cell-based; settings: PIK3CAmut MFM223 cells
# In short: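 PIK3CA-mutant MFM223 and PIK3CA-WT SUM52PE cells treated with 0.5 μmol/L test compound or 1 μmol/L reference PI3Kα inhibitor, with lysates taken at several durations. Immunoblotted for pHER3 and pAKT: nitrocellulose, 5% milk/TBST block, primary 1:1,000 overnight at 4°C, HRP secondary 1:10,000, ECL/film. n=2.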
# mutated p110α = mutated p110α (Homo sapiens, UniProt P42336, H1047R); assay type: cell-based; settings: FGFR2 N550K-overexpressing cells, not matched control cells; 24 h
# Sequence of mutated p110α (P42336 whole entry H1047R): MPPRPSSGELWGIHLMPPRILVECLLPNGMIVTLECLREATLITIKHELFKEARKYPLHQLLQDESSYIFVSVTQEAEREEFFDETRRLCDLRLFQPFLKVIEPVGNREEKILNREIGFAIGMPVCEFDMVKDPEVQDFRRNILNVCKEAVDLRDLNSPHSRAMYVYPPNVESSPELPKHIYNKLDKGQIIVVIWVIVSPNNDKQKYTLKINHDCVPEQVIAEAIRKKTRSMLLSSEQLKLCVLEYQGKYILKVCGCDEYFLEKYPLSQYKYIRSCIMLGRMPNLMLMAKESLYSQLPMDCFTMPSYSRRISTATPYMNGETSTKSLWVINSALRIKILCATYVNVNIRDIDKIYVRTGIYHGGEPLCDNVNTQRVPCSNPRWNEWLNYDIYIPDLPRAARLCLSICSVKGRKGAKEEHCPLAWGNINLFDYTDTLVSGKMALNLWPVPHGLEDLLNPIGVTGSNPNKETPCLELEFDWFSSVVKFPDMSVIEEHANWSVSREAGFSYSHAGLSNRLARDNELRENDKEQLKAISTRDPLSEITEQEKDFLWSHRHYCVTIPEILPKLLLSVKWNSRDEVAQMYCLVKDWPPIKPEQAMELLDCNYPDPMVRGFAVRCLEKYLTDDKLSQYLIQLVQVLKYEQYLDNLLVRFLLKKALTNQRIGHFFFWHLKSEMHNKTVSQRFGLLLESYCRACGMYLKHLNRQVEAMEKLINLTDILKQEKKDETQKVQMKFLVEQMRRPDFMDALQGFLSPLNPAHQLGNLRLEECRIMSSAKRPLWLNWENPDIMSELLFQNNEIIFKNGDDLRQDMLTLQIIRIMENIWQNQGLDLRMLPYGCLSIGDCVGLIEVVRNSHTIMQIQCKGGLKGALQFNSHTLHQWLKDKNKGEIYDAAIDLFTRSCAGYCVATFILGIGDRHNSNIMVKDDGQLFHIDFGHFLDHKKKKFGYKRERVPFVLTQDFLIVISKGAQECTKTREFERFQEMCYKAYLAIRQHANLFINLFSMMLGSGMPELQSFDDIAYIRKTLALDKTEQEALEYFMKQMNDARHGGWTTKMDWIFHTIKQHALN
# Sequence of mutated p110α (O00459 whole entry partner): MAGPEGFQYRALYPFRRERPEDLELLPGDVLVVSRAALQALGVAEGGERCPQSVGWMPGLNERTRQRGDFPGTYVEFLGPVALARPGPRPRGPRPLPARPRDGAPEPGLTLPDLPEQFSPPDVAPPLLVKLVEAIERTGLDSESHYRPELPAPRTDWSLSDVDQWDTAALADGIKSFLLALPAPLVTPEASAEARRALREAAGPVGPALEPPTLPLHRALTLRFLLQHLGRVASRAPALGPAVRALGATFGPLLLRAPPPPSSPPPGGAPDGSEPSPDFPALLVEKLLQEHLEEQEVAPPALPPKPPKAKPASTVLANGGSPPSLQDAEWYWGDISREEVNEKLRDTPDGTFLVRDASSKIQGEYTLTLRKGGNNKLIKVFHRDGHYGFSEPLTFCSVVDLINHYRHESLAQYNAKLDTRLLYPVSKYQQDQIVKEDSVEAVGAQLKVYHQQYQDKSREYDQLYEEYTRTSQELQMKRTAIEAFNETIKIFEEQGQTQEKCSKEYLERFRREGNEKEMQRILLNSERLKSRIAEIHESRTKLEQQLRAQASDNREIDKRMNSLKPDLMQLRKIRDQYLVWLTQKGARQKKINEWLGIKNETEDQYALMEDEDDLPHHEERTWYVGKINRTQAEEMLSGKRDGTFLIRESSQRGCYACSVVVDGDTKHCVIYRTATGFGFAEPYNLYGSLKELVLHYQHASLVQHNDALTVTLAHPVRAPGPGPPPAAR
# [2] = tested on: FDG uptake of target lesions; assay: FDG-PET imaging pharmacodynamic response; assay type: in vivo, human
# In short: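 FDG-PET at baseline and after 2 weeks of oral once-daily dosing (C1D22–28; C1D15–22 for backfill). On-treatment scans 1–4 h post-dose; blood glucose <180 mg/dL required. Central read by one radiologist; up to five target lesions (tumor:background ≥2:1, longest diameter ≥15 mm). PMR: >25% decrease in mean % change of lean-body-mass-corrected SUVmax, no new FDG-avid lesions.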
# MFM223 cell line = assay: Live-cell imaging by IncuCyte, long-term proliferation; assay type: cell-based; settings: single agent
# In short: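 Plated at 2,000 cells/well; inhibitors added next day at set concentrations. Medium with or without inhibitors renewed every 7 days. Phase-contrast imaging every 4 h in IncuCyte Zoom; confluence tracked in six replicate wells for the whole experiment.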
# [3] = Phase 1 study: plasma pharmacokinetics, noncompartmental analysis; assay type: in vivo, human
# In short: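 Oral single dose on C1D1, then 7-day washout with serial plasma PK sampling, then once-daily dosing from C1D8. PK population: patients with ≥1 dose and ≥1 evaluable post-dose sample. Parameters from plasma concentration–time profiles after single and multiple doses by noncompartmental analysis, summarized by dose level.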
# PIK3CAmut solid tumors = assay: Phase 1 study: antitumor activity per RECIST v1.1; assay type: in vivo, human
# [4] = Phase 1 dose-escalation study NCT03006172 arm A: safety, DLT, MTD; assay type: in vivo, human
# PIK3CA MAF in ctDNA = assay: ctDNA PIK3CA mutation allele frequency dynamics; assay type: in vivo, human; settings: pretreatment vs on-treatment, majority of paired specimens
# HER3–p85β interaction = assay: Co-IP of p85β / HER3; assay type: cell-based
# In short: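 Cells exposed to test compound or FGFR2 inhibitor at several concentrations for 1 h. Lysis in Tris pH 7.5/NaCl/EDTA/1% NP40/10% glycerol with protease and phosphatase inhibitors. 1 mg lysate incubated overnight with anti-p85β (1:100, 1 mL), then protein A agarose 2 h. Immunoblot on nitrocellulose with 1:1,000 primary overnight at 4°C, HRP secondary 1:10,000 1 h RT, ECL/film. n=2.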
# pAKT, pS6, Ki67 = assay: IHC analysis of paired tumor tissue samples; assay type: in vivo, human; settings: baseline vs C1D15 biopsies, nine patients
# In short: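 Paired FFPE tumor biopsies from baseline and C1D15 during oral once-daily dosing. IHC for Ki67 (rabbit mAb clone 30-9; nuclear staining), pAKT and pS6. Cytoplasmic pAKT/pS6 scored by H-score: intensity 0, 1+, 2+, 3+. H-score = Σ(% cells at each intensity × intensity).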
# p110α [5] = assay: Ubiquitin pulldown; assay type: cell-based; settings: 6 hours
# p110α [6] = target: p110α (Homo sapiens, UniProt P42336); assay: Ubiquitin pulldown; assay type: cell-based; settings: PIK3CA WT cell line SUM52PE; 6 hours
# Sequence of p110α (Homo sapiens, UniProt P42336) (P42336 whole entry): as the sequence (P42336 whole entry H1047R) above, with R1047H counted along it
# [7] = tested on: MFM223 X2.2 tumor xenograft; assay: MFM223 X2.2 xenograft efficacy study; assay type: in vivo, NCR nude mice; settings: single agent, 25 mg/kg daily for 22 days
# [8] = tested on: SUM52PE, MFE296, AN3CA and MFE280 cell lines; assay: Dose-response proliferation assays; assay type: cell-based; settings: MFE296, AN3CA (FGFR2-high) and MFE280 (FGFR2-low)
# [9] = tested on: phosphorylation of FGFR, FRS2α, PLCɣ, AKT, and ERK; assay: Western blots of FGFR signaling; assay type: cell-based; settings: SUM52PE, MFE296, and AN3CA cells; 24 h
# In short: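 Lysates resolved and transferred to nitrocellulose; blocked 1 h in 5% milk/TBST (20 mM Tris-HCl pH 7.5, 135 mM NaCl, 0.1% Tween 20) at RT. Primary antibodies 1:1,000 overnight at 4°C; HRP anti-mouse or anti-rabbit 1:10,000 1 h RT. Detection by ECL and film.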
# [10] = tested on: phosphorylation of FGFR2, HER3 and AKT; assay: Immunoblotting after 1 hour treatment; assay type: cell-based; settings: solely in MFE280 cells, 2-μmol/L
# In short: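 Cells treated 1 h with 0.03 μmol/L FGFR2 inhibitor or 2 μmol/L lapatinib, then immunoblotted. Transfer to nitrocellulose; block 1 h in 5% milk/TBST RT. Primary antibody 1:1,000 overnight at 4°C; HRP secondary 1:10,000 1 h RT; ECL with film. n=2.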
# RAS-GTP = RAS-GTP pulldown and RAS co-IP; assay type: cell-based; settings: MFM223 or MFE280 cells
# In short: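 Cells treated with FGFR2 inhibitor or lapatinib for varying durations. Lysis on ice in 25 mM Tris pH 7.5, 150 mM NaCl, 1 mM EDTA, 1% NP40, 5 mM MgCl2, 10% glycerol plus inhibitors. Lysates incubated with capture bead conjugate or mouse IgG magnetic beads (control) at 4°C for 5 h. Beads washed 3× in cold buffer, eluted in sample buffer, immunoblotted.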
smiles,measurement,setting,value
C[C@@H](Oc1ccc2[nH]nc(/C=C/c3cnn(CCO)c3)c2c1)c1c(Cl)cncc1Cl [LY2874455],combination effect with inavolisib,[1],synergized
"Cc1nc(NC(=O)N2CCC[C@H]2C(N)=O)sc1-c1ccnc(C(C)(C)C(F)(F)F)c1 [alpelisib, reference compound]",time to pAKT rebound,pAKT; 1-μmol/L alpelisib,30 minutes
C[C@H](Nc1ccc2c(c1)OCCn1cc(N3C(=O)OC[C@H]3C(F)F)nc1-2)C(N)=O [inavolisib],mutated p110α protein level,mutated p110α,degradation
same,mean reduction in uptake,[2]; 6 mg,25%
same,patients achieving a PMR,"[2]; 6 mg, 4/7",57%
same,mean reduction in uptake,[2]; >6 mg,43%
same,patients achieving a PMR,"[2]; >6 mg, 12/13",92%
same,day of rebound in proliferation (resistance) after treatment initiation,MFM223 cell line,11 days
same,accumulation,[3]; continuous once-daily dosing,twofold
same,half-life,"[3]; human, plasma, oral",16 h
same,plasma exposure versus dose,"[3]; single and multiple doses, 6-12 mg",dose-proportional
same,median progression-free survival (PFS),"PIK3CAmut solid tumors; 95% CI, 3.5–7.3",3.7 months
same,landmark PFS rate at 6 months,"PIK3CAmut solid tumors; 95% CI, 15–59",37%
same,clinical benefit rate,PIK3CAmut solid tumors; N = 20 (n = 9),45%
same,best overall response rate (PR),"PIK3CAmut solid tumors; patients with measurable disease (n = 19), RECIST v1.1",26%
same,duration of response,"PIK3CAmut solid tumors; responders with a confirmed response, 95% CI, 3.0–not evaluable",3.7 months
same,DLT-evaluable patients who experienced DLTs,"[4]; 12-mg dose group, grade 4 hyperglycemia and grade 3 fatigue that lasted 5 days",two of four
same,"Alopecia, related AE","[4]; All grades, N = 20",3 (15) n (%)
same,"Asthenia, related AE","[4]; All grades, N = 20",2 (10) n (%)
same,"Constipation, related AE","[4]; All grades, N = 20",2 (10) n (%)
same,"Decreased appetite, related AE","[4]; All grades, N = 20",4 (20) n (%)
same,"Diarrhea, related AE","[4]; All grades, N = 20",9 (45) n (%)
same,"Dysgeusia, related AE","[4]; All grades, N = 20",2 (10) n (%)
same,"Fatigue, related AE","[4]; All grades, N = 20",3 (15) n (%)
same,"Flatulence, related AE","[4]; All grades, N = 20",2 (10) n (%)
same,"Headache, related AE","[4]; All grades, N = 20",2 (10) n (%)
same,"Hyperglycemia, related AE","[4]; All grades, N = 20",14 (70) n (%)
same,"Hyponatremia, related AE","[4]; All grades, N = 20",2 (10) n (%)
same,"Lymphopenia, related AE","[4]; All grades, N = 20",2 (10) n (%)
same,"Nausea, related AE","[4]; All grades, N = 20",3 (15) n (%)
same,"Stomatitis (grouped term), related AE","[4]; All grades, N = 20",4 (20) n (%)
same,"Taste disorder, related AE","[4]; All grades, N = 20",2 (10) n (%)
same,"Thrombocytopenia, related AE","[4]; All grades, N = 20",2 (10) n (%)
same,"Total number of patients with at least one AE, related AE","[4]; All grades, N = 20",19 (95) n (%)
same,"Vision blurred, related AE","[4]; All grades, N = 20",2 (10) n (%)
same,"Vomiting, related AE","[4]; All grades, N = 20",4 (20) n (%)
same,"Weight decreased, related AE","[4]; All grades, N = 20",3 (15) n (%)
same,patients with at least one related AE leading to dose modification,"[4]; Eleven patients, N = 20",55%
same,"Alopecia, related AE","[4]; Grades 3–5, N = 20",0 n (%)
same,"Asthenia, related AE","[4]; Grades 3–5, N = 20",1 (5) n (%)
same,"Constipation, related AE","[4]; Grades 3–5, N = 20",0 n (%)
same,"Decreased appetite, related AE","[4]; Grades 3–5, N = 20",0 n (%)
same,"Diarrhea, related AE","[4]; Grades 3–5, N = 20",0 n (%)
same,"Dysgeusia, related AE","[4]; Grades 3–5, N = 20",0 n (%)
same,"Fatigue, related AE","[4]; Grades 3–5, N = 20",1 (5) n (%)
same,"Flatulence, related AE","[4]; Grades 3–5, N = 20",0 n (%)
same,"Headache, related AE","[4]; Grades 3–5, N = 20",0 n (%)
same,"Hyperglycemia, related AE","[4]; Grades 3–5, N = 20",4 (20) n (%)
same,"Hyponatremia, related AE","[4]; Grades 3–5, N = 20",0 n (%)
same,"Lymphopenia, related AE","[4]; Grades 3–5, N = 20",1 (5) n (%)
same,"Nausea, related AE","[4]; Grades 3–5, N = 20",1 (5) n (%)
same,"Stomatitis (grouped term), related AE","[4]; Grades 3–5, N = 20",0 n (%)
same,"Taste disorder, related AE","[4]; Grades 3–5, N = 20",0 n (%)
same,"Thrombocytopenia, related AE","[4]; Grades 3–5, N = 20",0 n (%)
same,"Total number of patients with at least one AE, related AE","[4]; Grades 3–5, N = 20",8 (40) n (%)
same,"Vision blurred, related AE","[4]; Grades 3–5, N = 20",0 n (%)
same,"Vomiting, related AE","[4]; Grades 3–5, N = 20",0 n (%)
same,"Weight decreased, related AE","[4]; Grades 3–5, N = 20",1 (5) n (%)
same,grade 5 AE,[4]; N = 20,No grade 5 AE
same,grade of treatment-related diarrhea events,[4]; N = 20,1 to 2
same,treatment-related grade ≥3 gastrointestinal toxicities,[4]; N = 20,No treatment-related grade ≥3 gastrointestinal toxicities
same,serious AE related to inavolisib,"[4]; grade 4 hyperglycemia, 12-mg cohort",One patient
same,colitis,"[4]; monotherapy, including nine patients on treatment for ≥5 months",not observed
same,maximum tolerated dose (MTD),"[4]; once daily oral, patients with PIK3CAmut solid tumors",9 mg
same,treatment-related rash,"[4]; one patient, grade 1, N = 20",5%
same,PIK3CA MAF over time,PIK3CA MAF in ctDNA,decreased
same,binding of p85β to HER3,"HER3–p85β interaction; SUM52PE, MFM223, and MFE280 cells, 1 hour",did not affect
same,"PI3K pathway activity (H-scores pAKT, pS6) and Ki67 proliferation","pAKT, pS6, Ki67",consistent decrease
same,ubiquitination of p110α,p110α [5]; PIK3CAmut cell lines MFM223 and MFE280,induced ubiquitination
same,ubiquitination of p110α,p110α [6],no ubiquitination
same,tumor growth,[7],did not result in tumor growth inhibition
same,time to pAKT reactivation,pAKT; 0.5-μmol/L inavolisib,24 hours
CCN1CCN(c2ccc(Nc3cc(N(C)C(=O)Nc4c(Cl)c(OC)cc(OC)c4Cl)ncn3)cc2)CC1 [infigratinib],sensitivity of cell lines,[8],sensitive
same,reduction of phosphorylation of FGFR and downstream effectors,[9],equal potency
same,combination effect with inavolisib,[1],synergized
"CS(=O)(=O)CCNCc1ccc(-c2ccc3ncnc(Nc4ccc(OCc5cccc(F)c5)c(Cl)c4)c3c2)o1 [lapatinib, reference compound]",phosphorylation of HER3 and AKT,[10],decreased phosphorylation
same,HER3–p85β interaction,"HER3–p85β interaction; MFE280 FGFR2-low cells, 1 h",suppressed
same,effect on inavolisib-induced p110α ubiquitination,"p110α [5]; MFE280 cells, combined with inavolisib",prevented
same,RAS-GTP levels and RAS–p110α interaction,RAS-GTP,affected neither
